Common to all, as to format: functional
One test has as its system Pseudomonas aeruginosa. Kind of test: Antibacterial activity against Pseudomonas aeruginosa ATCC 27853 by conventional agar dilution method. In short, it runs like this: (§1)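 Inoculum: 3–5 colonies suspended to 0.5 McFarland, then diluted 1000-fold to 1.5 · 10⁵ CFU/mL. Compounds dissolved in DMSO, diluted with water to stock, then serially doubled in Mueller–Hinton broth to 1000, 512, 256, 128, 64, 32, 16, 8, 4 and 2 in a 12-well series. Equal volumes of dilution and bacterial suspension were combined. DMSO-only medium served as solvent control. Sulfamethoxazole was the reference.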
(In general: In agar dilution, organisms are placed on agar that contains the substance at set levels.)

The subject of another test is Klebsiella pneumoniae. The test is described as follows: Antibacterial activity against Klebsiella pneumoniae isolate by conventional agar dilution method. In short, it runs like this: as §1
The test system of test [1] is Staphylococcus aureus. Kind of test: Antibacterial activity against Staphylococcus aureus […] by conventional agar dilution method. In short, it runs like this:
as §1

The next test deals with Escherichia coli. Kind of test: Antibacterial activity against Escherichia coli isolate by conventional agar dilution method. In short, it runs like this: as §1
For a further test, the system named is Enterococcus faecium. The test is described as follows: Antibacterial activity against Enterococcus faecium isolate by conventional agar dilution method. In short, it runs like this:
as §1

For test [2], the system named is Staphylococcus aureus. Kind of test: Antibacterial activity against Staphylococcus aureus isolate by conventional agar dilution method. In short, it runs like this: as §1

≈ marks a conversion by molar mass, not a printed value. A value given as a limit tells only on which side of the number the result lay.

By MIC is commonly meant the lowest concentration found to suppress growth. Read a low MIC as a more susceptible organism.

Turning to `CCC(=O)NS(=O)(=O)c1ccc(C)cc1`, the MIC was determined as 500 µg/mL (≈ 2200 µM) in the test on Pseudomonas aeruginosa; 500 µg/mL (≈ 2200 µM) against Klebsiella pneumoniae; 64 µg/mL (≈ 282 µM) with Staphylococcus aureus [1]; 128 µg/mL (≈ 563 µM) with Escherichia coli; 64 µg/mL (≈ 282 µM) in the test on Enterococcus faecium; 128 µg/mL (≈ 563 µM) against Staphylococcus aureus [2].

For `CCCCC(=O)NS(=O)(=O)c1ccccc1`, the MIC against Pseudomonas aeruginosa, in the test on Klebsiella pneumoniae, against Staphylococcus aureus [1], with Escherichia coli, against Enterococcus faecium and in the test with Staphylococcus aureus [2] was greater than 1000 µg/mL throughout.

Take `Cc1ccc(S(=O)(=O)NC(=O)c2ccccc2)cc1`: the MIC with Pseudomonas aeruginosa stood at 256 µg/mL (≈ 930 µM); in the test on Klebsiella pneumoniae, 256 µg/mL (≈ 930 µM); in the test on Staphylococcus aureus [1], 256 µg/mL (≈ 930 µM); against Escherichia coli it was 64 µg/mL (≈ 232 µM); in the test with Enterococcus faecium, 128 µg/mL (≈ 465 µM); against Staphylococcus aureus [2], 256 µg/mL (≈ 930 µM).

Take `CS(=O)(=O)NC(=O)c1ccccc1`: the MIC with Pseudomonas aeruginosa is 500 µg/mL (≈ 2510 µM); in the test with Klebsiella pneumoniae, 500 µg/mL (≈ 2510 µM); against Staphylococcus aureus [1], 500 µg/mL (≈ 2510 µM); against Escherichia coli, 256 µg/mL (≈ 1280 µM); against Enterococcus faecium, 256 µg/mL (≈ 1280 µM); against Staphylococcus aureus [2], 256 µg/mL (≈ 1280 µM).

For `CCC(=O)NS(=O)(=O)c1ccccc1`, the MIC against Pseudomonas aeruginosa was determined as 500 µg/mL (≈ 2340 µM); against Klebsiella pneumoniae it was 256 µg/mL (≈ 1200 µM); in the test on Staphylococcus aureus [1], 128 µg/mL (≈ 600 µM); in the test on Escherichia coli, 256 µg/mL (≈ 1200 µM); with Enterococcus faecium, 64 µg/mL (≈ 300 µM); with Staphylococcus aureus [2], 256 µg/mL (≈ 1200 µM).

`O=C(NS(=O)(=O)c1ccccc1)c1ccccc1`: the minimum inhibitory concentration (MIC) in the test with Pseudomonas aeruginosa was 256 µg/mL (≈ 980 µM); in the test on Klebsiella pneumoniae, 256 µg/mL (≈ 980 µM); in the test on Staphylococcus aureus [1], 256 µg/mL (≈ 980 µM); in the test with Escherichia coli it was 256 µg/mL (≈ 980 µM); in the test on Enterococcus faecium, 256 µg/mL (≈ 980 µM); against Staphylococcus aureus [2] it was 500 µg/mL (≈ 1910 µM).

For the compound `Cc1cc(NS(=O)(=O)c2ccc(N)cc2)no1` [SULFAMETHOXAZOLE], the MIC was determined as 8 µg/mL (≈ 31.6 µM) in the test with Pseudomonas aeruginosa; 8 µg/mL (≈ 31.6 µM) against Klebsiella pneumoniae; 2 µg/mL (≈ 7.9 µM) with Staphylococcus aureus [1]; 2 µg/mL (≈ 7.9 µM) in the test on Escherichia coli; 4 µg/mL (≈ 15.8 µM) in the test on Enterococcus faecium; 4 µg/mL (≈ 15.8 µM) with Staphylococcus aureus [2].

In the case of `CCCCC(=O)NS(=O)(=O)c1ccc(C)cc1`, the MIC with Pseudomonas aeruginosa, in the test with Klebsiella pneumoniae, in the test on Staphylococcus aureus [1], against Escherichia coli, in the test on Enterococcus faecium and against Staphylococcus aureus [2] was greater than 1000 µg/mL each time.

For `CC(=O)NS(=O)(=O)c1ccccc1`, the MIC in the test with Pseudomonas aeruginosa, in the test on Klebsiella pneumoniae, in the test on Staphylococcus aureus [1], against Escherichia coli, in the test with Enterococcus faecium and with Staphylococcus aureus [2] was greater than 1000 µg/mL in each case.
